Reference: ChEMBL document CHEMBL1154914, “Orally bioavailable anti-HBV dinucleotide acyloxyalkyl prodrugs” (Bioorg Med Chem Lett, 2010)
The source made the active and inactive calls. The rule behind the calls is not given here.

Columns and labels:
[1] = Cytotoxicity against MDBK cells after 24 hrs by MTT assay; type: cell-based, Bos taurus; conditions: cattle
[2] = Half life in simulated gastric fluid after 1 hr by reverse phase HPLC; type: physicochemical
Outline: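 Prodrug stock of 2 mg/200 μL DMSO, diluted 1:20 in USP simulated gastric fluid and held at 37 °C for 1 h. Timed aliquots were quenched with methanol, brought to pH 6.0 with NH4OAc/NaOH, centrifuged and concentrated. Read by reversed-phase C18 HPLC using a 30 min gradient from 0.1 M NH4OAc to 80:20 CH3CN:NH4OAc at 1 mL/min.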

[3] = Cytotoxicity against human HFF cells after 24 hrs by MTT assay; type: cell-based
[4] = Half life in simulated intestinal fluid after 1 hr by reverse phase HPLC; type: physicochemical
Outline: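 Prodrug stock (2 mg per 200 μL DMSO) diluted 1:20 into simulated intestinal fluid and held at 37 °C for 1 h. Aliquots at selected times were quenched with methanol, brought to pH 6.0 with NH4OAc/NaOH, centrifuged, concentrated and redissolved in 0.1 M NH4OAc. Analysed by reversed-phase C18 HPLC with photodiode-array detection, 0.1 M NH4OAc to 80:20 CH3CN:NH4OAc gradient over 30 min.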

[5] = Cytotoxicity against african green monkey Vero cells after 24 hrs by MTT assay; type: cell-based; conditions: chlorocebus sabaeus
Hepatitis B virus [6] = assay: Antiviral activity against HBV infected in mouse assessed as liver HBV DNA level at 300-400 mg/kg, po QD for 14 days by Southern blotting; type: functional, organism-based
Outline: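 HBV transgenic mice, pre-biopsied for liver HBV DNA and block-randomized (8/group). Dosed 300 to 400 mg/kg by oral gavage once daily for 14 days in 0.05 M citric acid pH 2.4 (0.1 mL per 20 g). Liver Southern blot with a 32P HBV genomic probe, hybridized overnight at 60°C and read by phosphorimaging. Viral DNA was ratioed to the transgene band (1.3 copies/cell). ADV was the positive control.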

Hepatitis B virus [7] = assay: Antiviral activity against 3TC-resistant HBV with polymerase LMMV mutation infected in HepG2.2.15 cells assessed as nucleic acid and protein levels dosed daily for 9 days and measured 24 hrs after last treatment by Southern blot hybridization; type: functional, organism-based, HepG2 2.2.15; conditions: for EC50: Hepatitis B virus, HepG2 2.2.15
Hepatitis B virus [8] = assay: Antiviral activity against ADV-resistant HBV N236T mutation infected in HepG2.2.15 cells assessed as nucleic acid and protein levels dosed daily for 9 days and measured 24 hrs after last treatment by Southern blot hybridization; type: functional, organism-based, HepG2 2.2.15; conditions: for EC50: Hepatitis B virus, HepG2 2.2.15
Hepatitis B virus [9] = assay: Antiviral activity against 3TC-resistant HBV with polymerase M204V mutation infected in HepG2.2.15 cells assessed as nucleic acid and protein levels dosed daily for 9 days and measured 24 hrs after last treatment by Southern blot hybridization; type: functional, organism-based, HepG2 2.2.15; conditions: for EC50: Hepatitis B virus, HepG2 2.2.15
Hepatitis B virus [10] = assay: Antiviral activity against wild type HBV infected in HepG2.2.15 cells assessed as nucleic acid and protein levels dosed daily for 9 days and measured 24 hrs after last treatment by Southern blot hybridization; type: functional, organism-based, HepG2 2.2.15; conditions: for EC50: Hepatitis B virus, HepG2 2.2.15
Hepatitis B virus [11] = assay: Antiviral activity against 3TC-resistant HBV with polymerase L180M mutation infected in HepG2.2.15 cells assessed as nucleic acid and protein levels dosed daily for 9 days and measured 24 hrs after last treatment by Southern blot hybridization; type: functional, organism-based, HepG2 2.2.15; conditions: for EC50: Hepatitis B virus, HepG2 2.2.15
Hepatitis B virus [12] = assay: Antiviral activity against 3TC-resistant HBV with polymerase M204I mutation infected in HepG2.2.15 cells assessed as nucleic acid and protein levels dosed daily for 9 days and measured 24 hrs after last treatment by Southern blot hybridization; type: functional, organism-based, HepG2 2.2.15; conditions: for EC50: Hepatitis B virus, HepG2 2.2.15
Mus musculus = assay: Toxicity against HBV infected mouse at 300-400 mg/kg, po QD for 14 days; type: organism-based; conditions: in vivo, 336 h
Hepatitis B virus [13] = assay: Antiviral activity against HBV infected in mouse assessed as reduction in liver HBV DNA level dosed po QD for 14 days by Southern blotting; type: functional, organism-based
Outline: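 HBV transgenic mice, pre-biopsied for liver HBV DNA and block-randomized (8/group). Gavaged at 1, 5, 10 or 100 mg/kg once daily for 14 days in 0.05 M citric acid pH 2.4, against placebo and an ADV control. Liver taken after the last dose. HBV DNA by Southern blot with a 32P genomic probe and phosphorimaging, normalized to the transgene band (1.3 copies/cell).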

Compound | CC50 at 24 h [1] [µM] | half-life [2] [h] | CC50 at 24 h [3] [µM] | half-life [4] [h] | CC50 at 24 h [5] [µM] | Activity (Hepatitis B virus [6]) | EC90 (Hepatitis B virus [7]) [µM] | EC50 (Hepatitis B virus [7]) [µM] | EC90 (Hepatitis B virus [8]) [µM] | EC50 (Hepatitis B virus [8]) [µM] | EC90 (Hepatitis B virus [9]) [µM] | EC50 (Hepatitis B virus [9]) [µM] | EC90 (Hepatitis B virus [10]) [µM] | EC50 (Hepatitis B virus [10]) [µM] | EC90 (Hepatitis B virus [11]) [µM] | EC50 (Hepatitis B virus [11]) [µM] | EC90 (Hepatitis B virus [12]) [µM] | EC50 (Hepatitis B virus [12]) [µM] | Activity (Mus musculus) | Activity (Hepatitis B virus [13])
CO[C@@H]1[C@H](OP(=O)(S)OC[C@H]2O[C@@H](n3cnc4c(N)ncnc43)C[C@@H]2O)[C@@H](CO)O[C@H]1n1ccc(=O)[nH]c1=O (stereo partly drawn) [INARIGIVIR] | > 1000 | < 0.25 | > 1000 | 1 | > 1000 |  |  |  |  |  |  |  |  |  |  |  |  |  |  | 
CO[C@@H]1[C@H](OP(=O)(OC[C@H]2O[C@@H](n3cnc4c(N)ncnc43)C[C@@H]2O)SCOC(=O)C(C)(C)C)[C@@H](CO)O[C@H]1n1ccc(=O)[nH]c1=O (stereo partly drawn) | > 1000 | > 1 | > 1000 |  | > 1000 | Active |  |  |  |  |  |  |  |  |  |  |  |  |  | 
CC(C)(C)C(=O)OCOP(=O)(COCCn1cnc2c(N)ncnc21)OCOC(=O)C(C)(C)C [ADEFOVIR DIPIVOXIL] |  |  |  |  |  |  | 8.3 | 2.2 | 29 | 7.5 | 7.2 | 1.8 | 7 | 1.5 | 8.2 | 2.1 | 8 | 2 |  | 
CO[C@@H]1[C@H](OP(=O)(OC[C@H]2O[C@@H](n3cnc4c(N)ncnc43)C[C@@H]2O)SCOC(=O)OC(C)C)[C@@H](CO)O[C@H]1n1ccc(=O)[nH]c1=O (stereo partly drawn) [INARIGIVIR SOPROXIL] | > 1000 | > 1 | > 1000 |  | > 1000 | Active | 9.3 | 3.1 | 8.7 | 2.8 | 8.3 | 2.4 | 8.5 | 2.5 | 8.6 | 2.1 | 9.2 | 3 | Non-toxic | Dose-dependent effect
Nc1ccn([C@@H]2CS[C@H](CO)O2)c(=O)n1 [LAMIVUDINE] |  |  |  |  |  |  | >100 | > 100 | 0.8 | 0.2 | >100 | > 100 | 0.7 | 0.2 | 20 | 5.3 | >100 | > 100 |  | 
